Series [1] is described as follows: Apparent permeability in RRCK cells at 8 uM at pH 7.4 incubated for 2 hrs by LC-MS/MS method. The format is ADME, cell-based, Canis lupus familiaris, MDCKII-LE. The note with it: dog, MDCK.
Series [2] can be described thus: Apparent permeability in RRCK cells at 8 uM at pH 7.4 incubated for 2 hrs by LC-MS/MS method relative to CSA. The format is ADME, cell-based, Canis lupus familiaris. As to conditions: dog, mdckii-le, pH 7.4, 2 h. Put shortly:
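RRCK monolayers (no active transporters); compound at 8 μM alongside cyclosporin A at 8 μM; medium 0.05% DMSO in HEPES buffer, pH 7.4, 37 °C; apparent permeability expressed in cm·s–1.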

Series [3] is described as follows: Permeability in human Caco2 cells at 10 uM by LC-MS method. As to conditions: caco-2, 10 µM. The format is ADME, cell-based. Summed up: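 Caco-2 monolayers; compound at 10 μM, cyclosporin A comparator at 30 μM; medium 0.05% DMSO in HEPES buffer, pH 7.4, 37 °C; apparent permeability in cm·s–1.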
A short description of series [4]: Oral bioavailability in Wistar rat at 10 mg/kg measured over 8 hrs by LC-MS method. The note with it: in vivo. It is filed as ADME, organism-based.
A short description of series [5]: Clearance in Wistar rat at 1 mg/kg, iv by LC-MS method. The format is ADME, organism-based. Further details: dose 1 mg/kg, route intravenous. The note with it: in vivo.

Peptide text beside a SMILES is read from it.

This note sets out measurements from ChEMBL document CHEMBL3351905, “Cyclic Penta- and Hexaleucine Peptides without N-Methylation Are Orally Absorbed” (ACS Med Chem Lett, 2014).

For the compound `CC(C)C[C@@H]1NC(=O)[C@H](CC(C)C)NC(=O)[C@H](CC(C)C)NC(=O)[C@@H](CC(C)C)NC(=O)[C@H](CC(C)C)NC(=O)[C@H](CC(C)C)NC1=O`, the apparent permeability coefficient (Papp) at 2 h, 8 µM in series [1] is greater than 1 ×10⁻⁶ cm/s. Further, the “fold change (FC)” value in series [2] came to 2. Further, the permeability entry in series [3] is “permeable”. Moreover, the bioavailability in series [4] was 9%. In series [5], this compound returned a clearance of 24.1 mL/min/kg.

For the compound `CC(C)C[C@@H]1NC(=O)[C@H](CC(C)C)NC(=O)[C@H](CC(C)C)NC(=O)[C@H](CC(C)C)NC(=O)[C@H](CC(C)C)NC(=O)[C@H](CC(C)C)NC1=O`, the apparent permeability (Papp) at 2 h, 8 µM in series [1] was greater than 1 ×10⁻⁶ cm/s. Moreover, the “fold change (FC)” value in series [2] is recorded as 2. The permeability result in series [3] is recorded as “permeable”. This compound came in with a bioavailability in series [4] of 17%. In addition, in series [5], the clearance came out at 4.7 mL/min/kg.

With `CC(C)C[C@@H]1NC(=O)[C@H](CC(C)C)NC(=O)[C@H](CC(C)C)NC(=O)[C@H](CC(C)C)NC(=O)[C@H](CC(C)C)NC1=O` (cyclo(LLLLL)), the apparent permeability coefficient (Papp) at 2 h, 8 µM in series [1] stood at 1.7 ×10⁻⁶ cm/s. Besides, the permeability result in series [3] is listed as “permeable”. In series [4], this compound came in with a bioavailability of 4%.
